Reference: ChEMBL document CHEMBL1137873, “Synthesis of benzimidazole based analogues of sphingosine-1-phosphate: discovery of potent, subtype-selective S1P4 receptor agonists” (Bioorg Med Chem Lett, 2004)

Legend:
[1] = biological target: T1, Sphingosine 1-phosphate receptor 3 (Homo sapiens, UniProt Q99500); assay: In vitro binding affinity towards human Sphingosine 1-phosphate receptor 3 expressed in HEK293T cells was determined using [gamma-35S]-GTP as radioligand; na denotes not active; assay type: cell-based; conditions: hek-293t
Method in brief: (§1)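 Membranes (5 µg) from HEK293T cells expressing the relevant human S1P receptor plus G-protein, incubated in GTP-binding buffer (HEPES 50 mM, NaCl 100 mM, MgCl2 5 mM, pH 7.5) with 5 µg saponin, 10 µM GDP, 0.1 nM [γ-35S]GTP and test lipid. Incubation was 30 min at 30°C. Bound label was separated by GF/C filtration and scintillation counted. EC50 is the mean of three experiments.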

[2] = biological target: Sphingosine 1-phosphate receptor 2 (Homo sapiens, UniProt O95136); assay: In vitro binding affinity towards human Sphingosine 1-phosphate receptor 2 expressed in HEK293T cells was determined using [gamma-35S]-GTP as radioligand; na denotes not active; assay type: cell-based; conditions: hek-293t; method in brief: as §1
[3] = biological target: T2, Sphingosine 1-phosphate receptor 1 (Homo sapiens, UniProt P21453); assay: In vitro binding affinity towards human Sphingosine 1-phosphate receptor 1 expressed in HEK293T cells was determined using [gamma-35S]-GTP as radioligand; partial agonist; assay type: cell-based, HEK-293T; method in brief: as §1
[4] = biological target: T3, Sphingosine 1-phosphate receptor 5 (Homo sapiens, UniProt Q9H228); assay: In vitro binding affinity towards human Sphingosine 1-phosphate receptor 5 expressed in HEK293T cells was determined using [gamma-35S]-GTP as radioligand; na denotes not active; assay type: cell-based; conditions: hek-293t; method in brief: as §1
[5] = biological target: T4, Sphingosine 1-phosphate receptor 4 (Homo sapiens, UniProt O95977); assay: In vitro binding affinity towards human Sphingosine 1-phosphate receptor 4 expressed in HEK293T cells was determined using [gamma-35S]-GTP as radioligand; assay type: cell-based, HEK-293T; method in brief: as §1
T4 sequence (O95977 whole entry): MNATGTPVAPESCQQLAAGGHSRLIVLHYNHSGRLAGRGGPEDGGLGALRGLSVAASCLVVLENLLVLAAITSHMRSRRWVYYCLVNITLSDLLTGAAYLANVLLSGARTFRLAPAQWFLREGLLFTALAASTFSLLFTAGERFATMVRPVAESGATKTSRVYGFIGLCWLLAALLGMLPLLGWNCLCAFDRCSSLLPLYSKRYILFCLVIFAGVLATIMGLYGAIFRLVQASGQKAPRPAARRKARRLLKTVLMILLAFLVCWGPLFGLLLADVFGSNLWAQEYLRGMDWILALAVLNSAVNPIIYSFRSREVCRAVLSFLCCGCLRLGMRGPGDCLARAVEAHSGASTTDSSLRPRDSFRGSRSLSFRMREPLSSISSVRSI

[6] = biological target: T3, Sphingosine 1-phosphate receptor 5; assay: In vitro binding affinity towards human Sphingosine 1-phosphate receptor 5 expressed in HEK293T cells was determined using [gamma-35S]-GTP as radioligand; partial agonist; assay type: cell-based, HEK-293T; method in brief: as §1
[7] = biological target: T1, Sphingosine 1-phosphate receptor 3; assay: In vitro binding affinity towards human Sphingosine 1-phosphate receptor 3 expressed in HEK293T cells was determined using [gamma-35S]-GTP as radioligand; assay type: cell-based, HEK-293T
[8] = biological target: T2, Sphingosine 1-phosphate receptor 1; assay: In vitro binding affinity towards human Sphingosine 1-phosphate receptor 1 expressed in HEK293T cells was determined using [gamma-35S]-GTP as radioligand; assay type: cell-based, HEK-293T

T3 sequence (Q9H228 whole entry): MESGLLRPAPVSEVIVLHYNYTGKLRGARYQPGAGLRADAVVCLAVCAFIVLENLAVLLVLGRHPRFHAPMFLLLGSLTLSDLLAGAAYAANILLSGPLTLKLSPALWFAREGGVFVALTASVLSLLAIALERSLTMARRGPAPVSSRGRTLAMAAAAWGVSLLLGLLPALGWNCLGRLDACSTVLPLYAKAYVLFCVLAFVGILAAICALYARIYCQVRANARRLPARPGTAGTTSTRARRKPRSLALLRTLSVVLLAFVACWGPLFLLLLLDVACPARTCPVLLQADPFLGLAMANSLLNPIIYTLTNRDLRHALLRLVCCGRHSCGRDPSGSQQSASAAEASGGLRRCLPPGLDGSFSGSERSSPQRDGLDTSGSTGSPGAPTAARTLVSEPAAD
T2 sequence (P21453 whole entry): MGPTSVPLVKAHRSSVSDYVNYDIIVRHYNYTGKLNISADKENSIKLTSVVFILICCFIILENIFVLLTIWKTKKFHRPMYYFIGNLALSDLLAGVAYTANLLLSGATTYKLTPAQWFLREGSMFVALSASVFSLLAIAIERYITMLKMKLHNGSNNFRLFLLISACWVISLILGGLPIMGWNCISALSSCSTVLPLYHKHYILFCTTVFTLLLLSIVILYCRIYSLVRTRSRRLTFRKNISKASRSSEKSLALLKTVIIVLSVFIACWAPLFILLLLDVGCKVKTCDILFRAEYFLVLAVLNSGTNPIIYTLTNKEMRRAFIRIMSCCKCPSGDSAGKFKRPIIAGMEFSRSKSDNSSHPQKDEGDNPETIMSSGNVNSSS
T1 sequence (Q99500 whole entry): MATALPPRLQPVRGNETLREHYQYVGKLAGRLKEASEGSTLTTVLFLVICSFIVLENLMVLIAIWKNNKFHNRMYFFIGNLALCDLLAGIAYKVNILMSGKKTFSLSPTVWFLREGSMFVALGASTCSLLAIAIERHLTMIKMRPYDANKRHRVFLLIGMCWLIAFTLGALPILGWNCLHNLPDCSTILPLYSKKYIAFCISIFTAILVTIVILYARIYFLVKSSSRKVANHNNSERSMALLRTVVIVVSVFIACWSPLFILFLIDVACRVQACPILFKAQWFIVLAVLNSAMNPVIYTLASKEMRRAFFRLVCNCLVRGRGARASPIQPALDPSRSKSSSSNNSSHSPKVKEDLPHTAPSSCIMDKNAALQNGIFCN
Chain of Sphingosine 1-phosphate receptor 2 (O95136 whole entry): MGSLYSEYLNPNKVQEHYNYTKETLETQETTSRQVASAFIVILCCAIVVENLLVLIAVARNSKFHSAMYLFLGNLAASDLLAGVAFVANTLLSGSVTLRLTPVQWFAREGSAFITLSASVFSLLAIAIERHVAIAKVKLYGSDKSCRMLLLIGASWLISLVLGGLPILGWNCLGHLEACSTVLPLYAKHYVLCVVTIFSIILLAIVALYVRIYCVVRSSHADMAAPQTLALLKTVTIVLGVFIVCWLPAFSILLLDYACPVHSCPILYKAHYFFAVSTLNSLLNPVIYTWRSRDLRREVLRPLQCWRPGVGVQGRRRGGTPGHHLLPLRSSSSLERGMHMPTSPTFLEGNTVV

Compound	EC50 [1]	EC50 [2]	EC50 [3]	EC50 [4]	EC50 [5]	EC50 [6]	EC50 [7]	EC50 [8]
CCCCCCCCc1ccc2[nH]c([C@@H](N)[C@@H](C)O)nc2c1.O=C(O)C(F)(F)F	Not Active	Not Active	2.9 µM	Not Active	33 µM	–	–	–
CCCCCCCCCCCCC/C=C/[C@@H](O)[C@@H](N)COP(=O)(O)O	–	–	–	–	0.037 µM	–	0.0012 µM	0.02 µM
CCCCCCCCc1ccc2[nH]c(C(C)(N)COP(=O)(O)O)nc2c1.O=C(O)C(F)(F)F (stereo not drawn)	Not Active	Not Active	1 µM	–	1.2 µM	0.37 µM	–	–
CCCCCCCCc1ccc2[nH]c([C@H](N)CO)nc2c1.O=C(O)C(F)(F)F	Not Active	Not Active	0.33 µM	–	1.6 µM	0.39 µM	–	–

Second part, led by results:

EC50 [1]	EC50 [2]	EC50 [3]	EC50 [4]	EC50 [5]	EC50 [6]	Compound	EC50 [7]	EC50 [8]
Not Active	Not Active	0.24 µM	–	0.094 µM	0.077 µM	CCCCCCCCc1ccc2[nH]c([C@@H](N)[C@@H](C)OP(=O)(O)O)nc2c1.O=C(O)C(F)(F)F	–	–
Not Active	Not Active	0.021 µM	–	0.036 µM	0.0082 µM	CCCCCCCCc1ccc2[nH]c([C@H](N)COP(=O)(O)O)nc2c1.COC(=O)C(F)(F)F	–	–
Not Active	Not Active	0.037 µM	–	0.048 µM	0.0066 µM	CCCCCCCCc1ccc2[nH]c([C@@H](N)COP(=O)(O)O)nc2c1.COC(=O)C(F)(F)F	–	–
Not Active	Not Active	2.1 µM	–	4.2 µM	2.4 µM	CCCCCCCCc1ccc2[nH]c([C@@H](N)CO)nc2c1.O=C(O)C(F)(F)F	–	–
